Assay results from ChEMBL document CHEMBL4321840, “Start Selective and Rigidify: The Discovery Path toward a Next Generation of EGFR Tyrosine Kinase Inhibitors” (J Med Chem, 2019).
Values after ≈ are worked out from the molar mass of the structure shown.

System: not listed separately
Test: Selectivity index, ratio of IC50 for antiproliferative activity against mouse BAF3 cells harboring wild type EGFR to IC50 for antiproliferative activity against mouse BAF3(transformed) cells harboring EGFR del19/T790M/C797S triple mutant incubated for 72 hrs by Celltiter-Glo luminescent cell viability assay
Format: functional
Conditions: not given
Procedure, shortened: (§1)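 Murine Ba/F3 cells retrovirally transduced with GFP plus EGFR wt, del19 or del19/T790M/C797S, then puromycin-selected. Mutant lines were made IL-3-independent; wt line grown on EGF without IL-3. EGFR-independent control cells carried GFP-only vector and were kept in IL-3. Seeded at 5x10³/100 µl, treated 72 h at 37 °C, viability read by CellTiter-Glo luminescence. Technical and biological triplicates. Geometric mean of ≥3 independent runs. Selectivity ratio = wt IC50 / del19/T790M/C797S IC50.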

Structure (SMILES) | Ratio IC50
O=C1/N=C2\Nc3ccccc3N2CCCCCOc2ccccc2-c2cc1ccn2 | 48
Cc1cc2cc(n1)-c1cnn(C)c1OCCCCCN1/C(=N/C2=O)Nc2ccccc21 | 460
Cc1cc2cc(n1)-c1cnn(C)c1OCCC[C@@H](C)CN1/C(=N/C2=O)Nc2ccccc21 | >1000
Cn1ncc2c1OCCCCCN1/C(=N/C(=O)c3cc(F)nc-2c3)Nc2ccccc21 | 45

System: PC-9
Test: Antitumor activity against human PC9 cells harboring del19/T790M/C797S triple mutant xenografted in BomTac:NMRI-Foxn1nu mouse assessed as tumor growth inhibition at 10 mg/kg, po qd administered for 19 days relative to control
Format: functional
Conditions: PC-9, po, 456 h, read-out: TGI
Procedure, shortened: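 Female BomTac:NMRI-Foxn1nu mice, 6-8 weeks old, implanted s.c. with 5×10⁶ PC-9 del19/T790M/C797S cells. Randomized by tumor size on day 7 (N=8 per treated group, N=10 vehicle). […] Tumor size and body weight measured three times weekly. Tumor volumes compared by one-sided decreasing Mann–Whitney test.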

Structure (SMILES) | inhibition in vivo at 10 mg/kg
Cc1cc2cc(n1)-c1cnn(C)c1OCCC[C@@H](C)CN1/C(=N/C2=O)Nc2ccc(CN3CCN(C)CC3)cc21 | 121%

System: not listed separately
Test: Apparent permeability of compound at pH 7.4 by LC-MS based PAMPA method
Format: ADME
Conditions: not given
Procedure, shortened: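 PAMPA at pH 7.4. A microfilter disc coated with immobilized artificial phospholipid membrane layers separates donor and acceptor chambers. Compound concentrations in both chambers are followed over time by LC/MS and compared with the donor concentration before incubation.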

Structure (SMILES) | Papp
Cc1cc2cc(n1)-c1cnn(C)c1OCCC[C@@H](C)CN1/C(=N/C2=O)Nc2ccccc21 | 0.2 ×10⁻⁶ cm/s
Cc1cc2cc(n1)-c1cnn(C)c1OCCC[C@@H](C)CN1/C(=N/C2=O)Nc2ccc(CN3CCN(C)CC3)cc21 | 5.3 ×10⁻⁶ cm/s
C=CC(=O)Nc1cc(Nc2nccc(-c3cn(C)c4ccccc34)n2)c(OC)cc1N(C)CCN(C)C [OSIMERTINIB] | 2.7 ×10⁻⁶ cm/s

System: not listed separately
Test: Protein binding in human plasma assessed as free fraction after 3 hrs by HPLC-MS/MS-based equilibrium dialysis method
Format: ADME, cell-free
Conditions: not given
Procedure, shortened: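 Equilibrium dialysis: human plasma spiked with compound and dialyzed against Soerensen buffer (pH 7.4) for 3 h at 37 °C. Compound in plasma and buffer quantified by HPLC/MS-MS to calculate binding and free fraction.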

Structure (SMILES) | fraction unbound at 3 h
Cc1cc2cc(n1)-c1cnn(C)c1OCCC[C@@H](C)CN1/C(=N/C2=O)Nc2ccccc21 | 0.5

System: not listed separately
Test: Aqueous solubility of compound in McIlvaine buffer at 1 mg/ml at pH 6.8 by HPLC-DAD/UV analysis
Format: physicochemical
Conditions: not given
Procedure, shortened: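 Solid compound dispensed at 1 mg/mL into aqueous McIlvaine buffer (pH 6.8). Reference sample dissolved in acetonitrile/water (1:1). Dissolved concentration quantified by HPLC-DAD/UV.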

Structure (SMILES) | solubility
Cc1cc2cc(n1)-c1cnn(C)c1OCCC[C@@H](C)CN1/C(=N/C2=O)Nc2ccccc21 | < 0.1 µg/mL
Cc1cc2cc(n1)-c1cnn(C)c1OCCC[C@@H](C)CN1/C(=N/C2=O)Nc2ccc(CN3CCN(C)CC3)cc21 | 95 µg/mL (≈ 175 µM)
C=CC(=O)Nc1cc(Nc2nccc(-c3cn(C)c4ccccc34)n2)c(OC)cc1N(C)CCN(C)C [OSIMERTINIB] | 86 µg/mL (≈ 172 µM)

System: not listed separately
Test: Hepatic clearance in mouse cryopreserved hepatocytes at 1 uM measured after 240 mins by LC-MS/MS analysis relative to hepatic blood flow
Format: ADME, cell-based, Hepatocyte
Conditions: read-out: CLH
Procedure, shortened: (§2)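 Compound (1 µM) incubated with cryopreserved hepatocytes. Depletion followed over 240 min by LC/MS/MS quantitation. In vivo hepatic clearance predicted with the well-stirred model and expressed as percent of hepatic blood flow (%QH).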

Structure (SMILES) | hepatic extraction ratio at 4 h, 1 µM
Cc1cc2cc(n1)-c1cnn(C)c1OCCC[C@@H](C)CN1/C(=N/C2=O)Nc2ccccc21 | 0.47

System: BaF3
Test: Cytotoxicity against mouse BAF3 cells incubated for 72 hrs by Celltiter-Glo luminescent cell viability assay
Format: cell-based
Conditions: BaF3, 72 h
Procedure, shortened: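 Mutant lines were made IL-3-independent; wt line grown on EGF without IL-3. EGFR-independent control cells carried GFP-only vector and were kept in IL-3. Seeded at 5x10³/100 µl, treated 72 h at 37 °C, viability read by CellTiter-Glo luminescence. Technical and biological triplicates. Geometric mean of ≥3 independent runs.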

Structure (SMILES) | IC50
O=C1/N=C2\Nc3ccccc3N2CCCCCOc2ccccc2-c2cc1ccn2 | 1600 nM
Cc1cc2cc(n1)-c1cnn(C)c1OCCCCCN1/C(=N/C2=O)Nc2ccccc21 | 1700 nM
Cc1cc2cc(n1)-c1cnn(C)c1OCCC[C@@H](C)CN1/C(=N/C2=O)Nc2ccccc21 | 1000 nM
Cc1cc2cc(n1)-c1cnn(C)c1OCCC[C@@H](C)CN1/C(=N/C2=O)Nc2ccc(CN3CCN(C)CC3)cc21 | 1100 nM
Cn1ncc2c1OCCCCCN1/C(=N/C(=O)c3cc(F)nc-2c3)Nc2ccccc21 | 330 nM
C=CC(=O)Nc1cc(Nc2nccc(-c3cn(C)c4ccccc34)n2)c(OC)cc1N(C)CCN(C)C [OSIMERTINIB] | 1100 nM

System: A-431
Test: Antiproliferative activity against human A431 cells harboring EGFR wild type incubated for 96 hrs by Celltiter-Glo luminescent cell viability assay
Format: functional, cell-based
Conditions: A-431, 96 h

Structure (SMILES) | IC50
Cc1cc2cc(n1)-c1cnn(C)c1OCCC[C@@H](C)CN1/C(=N/C2=O)Nc2ccc(CN3CCN(C)CC3)cc21 | 200 nM

System: not listed separately
Test: Protein binding in mouse plasma assessed as free fraction after 3 hrs by HPLC-MS/MS-based equilibrium dialysis method
Format: ADME, cell-free
Conditions: not given
Procedure, shortened: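 Equilibrium dialysis of compound-spiked plasma against Soerensen buffer (pH 7.4) for 3 hours at 37°C. Compound levels in the plasma and buffer sides quantified by HPLC/MS-MS to give the bound and free fractions.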

Structure (SMILES) | fraction unbound at 3 h
Cc1cc2cc(n1)-c1cnn(C)c1OCCC[C@@H](C)CN1/C(=N/C2=O)Nc2ccccc21 | < 0.3
C=CC(=O)Nc1cc(Nc2nccc(-c3cn(C)c4ccccc34)n2)c(OC)cc1N(C)CCN(C)C [OSIMERTINIB] | < 0.1

Target: Epidermal growth factor receptor (Homo sapiens, UniProt P00533, C797S/EX19DEL/T790M)
Sequence (P00533 whole entry, looked up, stated change not applied): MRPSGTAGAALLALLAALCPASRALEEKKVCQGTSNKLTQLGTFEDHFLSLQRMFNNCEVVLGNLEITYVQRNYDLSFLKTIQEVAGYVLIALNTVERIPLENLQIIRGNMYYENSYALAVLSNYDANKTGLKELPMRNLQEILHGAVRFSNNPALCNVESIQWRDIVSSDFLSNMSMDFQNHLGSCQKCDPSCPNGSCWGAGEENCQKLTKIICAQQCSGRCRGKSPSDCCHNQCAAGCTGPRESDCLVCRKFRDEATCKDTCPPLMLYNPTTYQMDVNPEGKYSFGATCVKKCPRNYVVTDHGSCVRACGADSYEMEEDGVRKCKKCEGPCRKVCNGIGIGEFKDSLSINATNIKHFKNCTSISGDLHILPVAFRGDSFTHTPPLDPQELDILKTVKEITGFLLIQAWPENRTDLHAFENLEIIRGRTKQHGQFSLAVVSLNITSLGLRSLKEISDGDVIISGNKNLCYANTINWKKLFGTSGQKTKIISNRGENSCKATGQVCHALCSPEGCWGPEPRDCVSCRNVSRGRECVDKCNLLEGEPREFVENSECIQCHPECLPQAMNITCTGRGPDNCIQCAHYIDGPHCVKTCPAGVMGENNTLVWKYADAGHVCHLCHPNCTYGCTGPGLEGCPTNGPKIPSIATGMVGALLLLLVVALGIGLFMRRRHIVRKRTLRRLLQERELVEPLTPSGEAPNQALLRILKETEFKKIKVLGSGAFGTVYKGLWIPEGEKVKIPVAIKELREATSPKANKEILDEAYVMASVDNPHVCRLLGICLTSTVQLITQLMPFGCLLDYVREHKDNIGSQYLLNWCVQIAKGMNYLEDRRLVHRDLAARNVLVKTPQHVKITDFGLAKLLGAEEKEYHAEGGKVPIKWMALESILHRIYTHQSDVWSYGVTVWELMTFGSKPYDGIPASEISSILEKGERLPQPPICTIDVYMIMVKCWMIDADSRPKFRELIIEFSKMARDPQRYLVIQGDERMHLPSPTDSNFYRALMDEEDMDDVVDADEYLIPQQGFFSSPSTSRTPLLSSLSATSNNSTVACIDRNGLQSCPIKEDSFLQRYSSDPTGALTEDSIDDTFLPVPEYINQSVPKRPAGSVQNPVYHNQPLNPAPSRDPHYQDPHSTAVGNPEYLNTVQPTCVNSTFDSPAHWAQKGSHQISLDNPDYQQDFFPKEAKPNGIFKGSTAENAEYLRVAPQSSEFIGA
Test: Inhibition of phosphorylated EGFR del19/T790M/C797S triple mutant (unknown origin) expressed in mouse BaF3 cells incubated for 4 hrs by Alphascreen assay
Format: cell-based
Conditions: not given

Structure (SMILES) | IC50
O=C1/N=C2\Nc3ccccc3N2CCCCCOc2ccccc2-c2cc1ccn2 | 3 nM
Cc1cc2cc(n1)-c1cnn(C)c1OCCCCCN1/C(=N/C2=O)Nc2ccccc21 | 1 nM
Cc1cc2cc(n1)-c1cnn(C)c1OCCC[C@@H](C)CN1/C(=N/C2=O)Nc2ccccc21 | 0.8 nM
Cn1ncc2c1OCCCCCN1/C(=N/C(=O)c3cc(F)nc-2c3)Nc2ccccc21 | 1.2 nM

System: not listed separately
Test: Hepatic clearance in human cryopreserved hepatocytes at 1 uM measured after 240 mins by LC-MS/MS analysis relative to hepatic blood flow
Format: ADME, cell-based, Hepatocyte
Conditions: read-out: CLH
Procedure, shortened: as §2

Structure (SMILES) | hepatic extraction ratio at 4 h, 1 µM
Cc1cc2cc(n1)-c1cnn(C)c1OCCC[C@@H](C)CN1/C(=N/C2=O)Nc2ccccc21 | 0.12

System: PC-9
Test: Antiproliferative activity against human PC9 cells harboring EGFR del19/T790M/C797S triple mutant incubated for 96 hrs by Celltiter-Glo luminescent cell viability assay
Format: functional, cell-based
Conditions: PC-9, 96 h
Procedure, shortened: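 Cells plated in 96-well plates (A431 5000/well in DMEM + 10% FBS + sodium pyruvate; PC-9 del19/T790M/C797S 2000/well in RPMI + 10% FBS). Compound added 24 h after plating, then 96 h at 37°C, 5% CO2. Viability read by CellTiter-Glo luminescence, normalised to DMSO-treated cells, IC50 fitted. Technical and biological triplicates.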

Structure (SMILES) | IC50
Cc1cc2cc(n1)-c1cnn(C)c1OCCC[C@@H](C)CN1/C(=N/C2=O)Nc2ccc(CN3CCN(C)CC3)cc21 | 1.3 nM
C=CC(=O)Nc1cc(Nc2nccc(-c3cn(C)c4ccccc34)n2)c(OC)cc1N(C)CCN(C)C [OSIMERTINIB] | > 1000 nM

System: not listed separately
Test: Volume of distribution in NMRI mouse at 10 mg/kg, po or 1 mg/kg, iv
Format: ADME, organism-based
Conditions: in vivo
Procedure, shortened: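 NMRI mice (n=3 per group) dosed orally at 10 mg/kg or intravenously at 1 mg/kg. Five plasma samples per mouse at set time points. Plasma protein precipitated with acetonitrile, compound quantified by LC-MS/MS against a calibration curve.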

Structure (SMILES) | Vd
Cc1cc2cc(n1)-c1cnn(C)c1OCCC[C@@H](C)CN1/C(=N/C2=O)Nc2ccc(CN3CCN(C)CC3)cc21 | 4.2 L/kg

System: not listed separately
Test: Inhibition of EGFR del19 mutant in mouse BAF3 cells incubated for 72 hrs by Celltiter-Glo luminescent cell viability assay
Format: cell-based
Conditions: BaF3, 72 h
Procedure, shortened: as §1

Structure (SMILES) | IC50
Cc1cc2cc(n1)-c1cnn(C)c1OCCC[C@@H](C)CN1/C(=N/C2=O)Nc2ccc(CN3CCN(C)CC3)cc21 | 1 nM

System: not listed separately
Test: Inhibition of EGFR del19/T790M/C797S triple mutant in mouse BAF3 cells assessed as reduction in cell proliferation incubated for 72 hrs by Celltiter-Glo luminescent cell viability assay
Format: cell-based
Conditions: BaF3, 72 h
Procedure, shortened: as §1

Structure (SMILES) | IC50
O=C1/N=C2\Nc3ccccc3N2CCCCCOc2ccccc2-c2cc1ccn2 | 27 nM
Cc1cc2cc(n1)-c1cnn(C)c1OCCCCCN1/C(=N/C2=O)Nc2ccccc21 | 5 nM
Cc1cc2cc(n1)-c1cnn(C)c1OCCC[C@@H](C)CN1/C(=N/C2=O)Nc2ccccc21 | 1 nM
Cc1cc2cc(n1)-c1cnn(C)c1OCCC[C@@H](C)CN1/C(=N/C2=O)Nc2ccc(CN3CCN(C)CC3)cc21 | 0.2 nM
Cn1ncc2c1OCCCCCN1/C(=N/C(=O)c3cc(F)nc-2c3)Nc2ccccc21 | 6 nM
C=CC(=O)Nc1cc(Nc2nccc(-c3cn(C)c4ccccc34)n2)c(OC)cc1N(C)CCN(C)C [OSIMERTINIB] | 780 nM
